Bioassay records from PubChem.
Tn6 DDE FP: inhibitors of Tn6 peptide binding to fibrin DD(E), primary screen, biochemical, fluorescence polarization, human fibrin, Tn6 probe | Fibrin DD(E) TRITC-Tn6 fluorescence polarization displacement | actives 0.21% (n = 370,000) | inhibition, % at 8.3 µM | Fibrinogen beta chain (Homo sapiens), P02675;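 active means inhibition above a per-campaign cutoff: mean of compounds within control limits plus 3 SD, cut at about 15% in these data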;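 further: 0% = median of all compound wells on the plate and 100% = blocking peptide control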
Target sequence (P02675 whole entry, looked up): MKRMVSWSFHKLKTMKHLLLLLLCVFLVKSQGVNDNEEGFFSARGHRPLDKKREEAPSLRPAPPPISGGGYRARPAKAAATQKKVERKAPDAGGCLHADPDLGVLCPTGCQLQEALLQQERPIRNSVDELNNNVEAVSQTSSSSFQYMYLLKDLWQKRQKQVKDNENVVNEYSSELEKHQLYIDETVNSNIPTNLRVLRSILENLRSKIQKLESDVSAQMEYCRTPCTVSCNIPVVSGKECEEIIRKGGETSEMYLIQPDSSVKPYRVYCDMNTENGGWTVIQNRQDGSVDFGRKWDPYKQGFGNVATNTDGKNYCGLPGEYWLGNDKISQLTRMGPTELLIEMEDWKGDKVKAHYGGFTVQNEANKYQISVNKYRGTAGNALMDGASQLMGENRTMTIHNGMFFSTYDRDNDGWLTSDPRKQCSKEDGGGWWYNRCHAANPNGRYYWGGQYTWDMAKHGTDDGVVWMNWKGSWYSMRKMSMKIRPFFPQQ
SIAE inh: human SIAE inhibitors, primary screen, biochemical, fluorescence polarization, FP-Rh probe, 1536-well HTS | SIAE FP-Rh probe binding | inhibition, % at 9.66 µM | Sialate O-acetylesterase (Homo sapiens), Q9HAT2 | actives 0.69% (n = 370,000) | AID 1053197, 2014;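 active means inhibition above a cutoff: mean of compounds within the control limits plus 3 SD of those, cut at about 17% in these data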;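 further: 0% = plate median of compound wells and 100% = probe without SIAE protein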
Tn7 DDE FP: inhibitors of Tn7 peptide binding to fibrin DD(E), primary screen, biochemical, fluorescence polarization, human fibrin, Tn7 probe; inhibition, % at 8.3 µM; FP displacement of FITC-Tn7 peptide from fibrin DD(E); 0% = median of compound wells per plate; AID 720508, 2013; actives 0.13% (n = 370,000);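 active means inhibition above the mean of compounds falling within the control limits plus 3 SD of them, cut at about 14% in these data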;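 further: 0% = plate median of compound wells and 100% = 10 µM Aha-Tn7 peptide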
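Assay system: human fibrin DD(E). Input: DD(E) 2 µM final. Medium: Tris buffer with calcium and detergent, pH 7.8. Compound dosing: single point at 8.3 µM. Timing: 10 min plus 3 h, room temperature. Technique: fluorescence polarization of the labelled Tn7 tracer. Read-out: percent inhibition. Replicates: singlicate testing.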
TCR CD3 inh: inhibitors of human TCR-CD3 interaction, primary screen, biochemical, fluorescence, TAMRA-labeled TCR probe; T-cell receptor (TCR); inhibition, % at 9.4 µM; actives 0.37% (n = 360,000);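 further: recombinant mutant TCR 2C K166C tagged with TAMRA read by polarization; 0% = receptor in buffer alone and 100% = receptor with positive control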
mABHD4 FP: ABHD4 inhibitors, primary screen, biochemical, fluorescence polarization, mouse | inhibition, % at 8.92 µM | purified mABHD4, FP-Rh probe fluorescence polarization | AID 720543, 2013 | (Lyso)-N-acylphosphatidylethanolamine lipase (Mus musculus), Q8VD66 | actives 0.54% (n = 370,000);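 active means inhibition exceeding the mean over every tested compound plus 3 SD, cut at about 30% in these data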;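 further: 0% = plate median of compound wells and 100% = S159A mutant with DMSO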
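Doses – 8.92 µM, single dose · Material – wild-type mouse ABHD4 protein · Replication – single well per compound (singlicate) · Measure – percent inhibition of probe binding, normalized to plate controls · Schedule – 45 min compound pre-incubation plus 60 min probe step, 25 °C · Detection – fluorescence polarization with parallel and perpendicular emission, 525/598 nm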
HTRA1 inh: HTRA1 serine protease inhibitors, primary screen, biochemical, fluorescence polarization, HTS; Q92743; recombinant HTRA1, FP-rhodamine activity-based probe; inhibition, % at 5.96 µM; actives 0.5% (n = 340,000); AID 504803, 2011; in the data active means inhibition above about 36%;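 further: 0% = enzyme with DMSO and 100% = wells lacking enzyme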
BSA probe FL: compounds interfering with TAMRA-BSA probe, counter-screen for TCR-CD3 interaction inhibitor project, biochemical, fluorescence, TAMRA-labeled BSA; actives 10% (n = 1,200); TAMRA-labeled BSA probe fluorescence counterscreen; shares compounds with TCR CD3 inh; inhibition, % at 9.4 µM; in the data active means inhibition above about 23%;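 further: 0% = buffer low control and 100% = reference high control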
TCR-CD3 inh conf: TCR-CD3 interaction inhibitors, retest, confirmation, biochemical, fluorescence, TAMRA-labeled TCR probe. shares compounds with TCR CD3 inh. TAMRA-labeled TCR probe fluorescence binding assay. inhibition, % at 9.4 µM. actives 48% (n = 1,200)
* = called active by the depositor; / = no result shown. Hits are enriched below; roughly 1.8% of the tested compounds scored in any of these assays. Unless noted, no stated cut-off is given here; in the data, active means inhibition above about 19%; inactive means the rest.

SMILES	Tn6 DDE FP	SIAE inh	Tn7 DDE FP	TCR CD3 inh	mABHD4 FP	HTRA1 inh	BSA probe FL	TCR-CD3 inh conf
Cc1nn(C)c(C(=O)N/N=C/c2ccc(Br)cc2)c1Cl	4	-1	11	21*	13	-4	1	3
CC(=O)NNC(=O)c1sc(=S)n2c1[nH]c(=O)c1sccc12	2	-9	-1	29*	20	12	-2	9
CC1CCC(C(C)C)C(OC(=O)COC(=O)c2ccc(=O)[nH]c2)C1 (stereo not drawn)	-3	-8	3	4	-5	-1	/	/
COc1ccccc1NC(c1cccnc1)c1ccc2cccnc2c1O (stereo not drawn)	6	10	-3	9	4	26	/	/
COc1ccc(-n2c(COc3ccc(C)cc3)nnc2SCC(=O)O)cc1	-3	-3	3	31*	17	-1	13	7
CC(=O)c1cccc(NC(=S)NC(=O)c2ccccc2Cl)c1	-1	3	-1	1	4	3	/	/
Cc1c(NC(=S)N/N=C/c2cc([N+](=O)[O-])ccc2O)c(=O)n(-c2ccccc2)n1C	5	12	-1	32*	27	31	-5	31*
CCOc1ccc(-c2noc(-c3csc([C@@H]4C[C@H](O)[C@@H](CO)O4)n3)n2)cc1	-3	-5	-2	-1	6	/	/	/
O=C(NCCc1ccc(Cl)cc1)C(=O)c1c[nH]c2ccccc12	-5	3	2	1	-14	-10	/	/
COc1cc(C(=O)N2CCC2(C)C(=O)O)cc(OC)c1OC (stereo not drawn)	4	-4	-1	5	-2	/	/	/
COc1cc([N+](=O)[O-])cc(/C=N/NC(=O)c2cc(-c3ccccc3)nc3ccccc23)c1O	3	-4	-2	24*	9	10	10	8
COc1ccccc1C(=O)NNC(=S)NC(=O)c1ccco1	-3	6	7	21*	2	4	-9	14
C/C(=N\NC(=O)c1ccc(CN2CCc3ccccc3C2)cc1)c1ccccc1O	-3	-3	2	25*	3	8	-11	18
O=C(Nc1cccc(Cl)c1)O/N=C\c1ccncc1	5	-7	-14	-3	5	0	/	/
O=C(NNC(=O)c1ccc2ccccc2c1O)c1ccccc1Cl	2	15	5	29*	22	30	-5	35*
O=C(Nc1cccc(NC(=O)c2ccc(-c3ccc(Br)cc3)o2)c1)c1ccco1	12	-91	3	56*	-56	-76	24*	44*
CCCCn1nnnc1SCC(=O)N1CCCC1	1	5	-2	21*	7	-7	4	3
CN(CCCC(=O)NCc1ccc2c(c1)OCO2)S(=O)(=O)c1ccc([N+](=O)[O-])cc1	3	-1	4	5	3	-1	/	/
Cc1nnc(NC(=O)CSc2nnc(CC(=O)Nc3ccccc3F)n2C)s1	-6	-2	1	66*	7	-2	2	3
COCc1ccc(O)c2ncccc12	3	-3	-2	0	5	9	/	/
COCCN1C(=O)/C(=C2/C(=O)N(CC(=O)Nc3ccccc3Cl)c3ccccc32)SC1=S	6	0	10	-1	-1	-3	/	/
